# Laboratory results published in ChEMBL document CHEMBL1146273, “Kynurenic acid amides as novel NR2B selective NMDA receptor antagonists” (Bioorg Med Chem Lett, 2007).
# How the values were obtained:
# [1] = target: Glutamate NMDA receptor; assay: Inhibition of NMDA receptor in rat cortical cells assessed as NMDA-evoked increase in intracellular calcium level; format: cell-based
# Summary of the method: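 Rat cortical cell culture loaded with Fluo-4/AM. Baseline and NMDA-evoked intracellular Ca2+ changes monitored by fluorimetry on a plate reader. Number of experiments (n) given per compound.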
# [2] = species on record: Rattus norvegicus; assay: Inhibition of human recombinant NR1/NR2A receptor expressed in rat cortical cells assessed as NMDA-evoked increase in intracellular calcium level at 15 uM; format: cell-based
# Summary of the method: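 Fluo-4/AM Ca2+ fluorimetry on a plate reader, applied to cells expressing recombinant NR1/NR2A receptors. Inhibition (%) of the NMDA-evoked intracellular Ca2+ increase measured at 15 µM compound.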
# [3] = tested on: Mus musculus; assay: Analgesic activity against formalin-induced pain in po dosed mouse; format: ADME, organism-based
# Summary of the method: (§1)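 Fasted male NMRI mice (20–25 g) dosed orally with test drug or vehicle (5% Tween 80) 15 min before 20 µl of 1% formalin injected sc into right hindpaw. Licking/biting time read by visual observation at 20–25 min post-formalin (late phase). Percent decrease versus daily vehicle group; Mann–Whitney U-test; ED50 from Boltzmann sigmoidal fit.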
# [4] = target: Glutamate NMDA receptor (Rattus norvegicus) (UniProt P35439+Q00959+Q00960+Q00961+Q62645+Q8VHN2+Q9R1M7); assay: Inhibition of NMDA receptor in rat cortical cells assessed as NMDA-evoked increase in intracellular calcium level at 0.1 uM; format: cell-based
# Summary of the method: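 Rat cortical cell culture loaded with Fluo-4/AM. Baseline and NMDA-evoked intracellular Ca2+ changes monitored by fluorimetry on a plate reader. Read-out is inhibition of the NMDA-evoked Ca2+ rise, with percent inhibition taken at 0.1 µM compound. Number of experiments (n) given per compound.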
# [5] = tested on: Mus musculus; assay: Analgesic activity against formalin-induced pain in mouse at 20 mg/kg, po; format: ADME, organism-based; set-up: dose 20 mg/kg, route oral; conditions: in vivo; summary of the method: as §1
# [6] = target: Glutamate NMDA receptor; assay: Displacement of [3H]Ro-256981 from NMDA receptor in rat forebrain membrane; format: cell membranes
# Summary of the method: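 Binding assay on rat forebrain membrane using tritiated Ro-25,6981 as radioligand.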
SMILES,IC50 [1],inhibition [4],Activity [5],Ki [6],inhibition [2],ED50 [3]
Cc1ccc(CC2CCN(C(=O)c3cc(=O)c4cc(O)ccc4[nH]3)CC2)cc1,11 nM,–,–,–,-2.4%,10.6 mg/kg
O=C(c1cc(=O)c2cc(O)ccc2[nH]1)N1CCC(Cc2ccc(F)cc2)CC1,8.7 nM,–,–,–,-0.9%,9.5 mg/kg
O=C(c1cc(=O)c2cc(O)ccc2[nH]1)N1CCC(Cc2ccc(Cl)cc2)CC1,9.1 nM,–,Not Active,–,-5.1%,–
O=C(c1nc2ccc(O)cc2[nH]1)N1CCC(Cc2ccccc2)CC1,–,–,–,–,21%,–
O=C(c1cc(=O)c2cc(O)ccc2[nH]1)N1CCC(Oc2ccccc2)CC1,49.6 nM,–,–,–,0.7%,8.5 mg/kg
O=C(c1cc2ccc(O)cc2[nH]1)N1CCC(Cc2ccccc2)CC1,–,–,–,–,15.6%,–
O=C(c1cc(=O)c2cc(O)ccc2[nH]1)N1CCC(Oc2ccc(Cl)cc2)CC1,7.1 nM,–,Not Active,–,5.1%,–
C[C@H]([C@@H](O)c1ccc(O)cc1)N1CCC(Cc2ccccc2)CC1,–,–,–,–,-2.7%,–
O=C(c1nc(=O)c2cc(O)ccc2[nH]1)N1CCC(Cc2ccccc2)CC1,317 nM,–,–,–,13.9%,–
Cc1ccc(OC2CCN(C(=O)c3cc(=O)c4cc(O)ccc4[nH]3)CC2)cc1,6.2 nM,–,–,4.2 nM,-3.5%,8.2 mg/kg
O=C(c1cc(=O)c2cc3[nH]c(=O)oc3cc2[nH]1)N1CCC(Cc2ccccc2)CC1,21.7 nM,–,–,–,-2.1%,> 20 mg/kg

# The next lines start with results.
IC50 [1],inhibition [4],Activity [5],Ki [6],SMILES,inhibition [2],ED50 [3]
–,27.9%,–,–,O=C(c1cc(=O)c2ccc(O)cc2[nH]1)N1CCC(Cc2ccccc2)CC1,9.1%,–
9.1 nM,–,Not Active,–,O=C(c1cc(=O)c2cc(O)ccc2[nH]1)N1CCC(Cc2ccccc2)CC1,8.9%,–
25 nM,–,–,–,O=C(c1cc2cc(O)ccc2[nH]1)N1CCC(Cc2ccccc2)CC1,17.2%,–
–,2.6%,–,–,CC(=O)Nc1ccc2[nH]c(C(=O)N3CCC(Cc4ccccc4)CC3)cc(=O)c2c1,12.4%,–
–,4.5%,–,–,O=C(c1cc(=O)c2ccccc2[nH]1)N1CCC(Cc2ccccc2)CC1,1.1%,–
